In ChEMBL document CHEMBL2346608, “New annelated thieno[2,3-e][1,2,3]triazolo[1,5-a]pyrimidines, with potent anticancer activity, designed through VLAK protocol” (2013):

Legend:
Format in all cases: functional
OVCAR-5 = experiment: Antiproliferative activity against human OVCAR5 cells after 48 hrs by sulforhodamine B assay; settings: OVCAR-5, 48 h
Outline: (§1)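 Cells grown in RPMI 1640 with 5% FBS and 2 mM L-glutamine, plated at 5000–40,000 cells/well and preincubated 24 h at 37 °C, 5% CO2. Five drug concentrations (10-fold or ½-log dilutions from DMSO stocks) applied for 48 h. TCA-fixed (final 10% adherent, 16% suspension), SRB-stained, A515 read. Growth versus time-zero and control wells gave GI50, TGI, LC50.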

HT-29 = experiment: Antiproliferative activity against human HT-29 cells after 48 hrs by sulforhodamine B assay; settings: HT-29, 48 h; outline: as §1
M14 = experiment: Antiproliferative activity against human M14 cells after 48 hrs by sulforhodamine B assay; settings: M14, 48 h; outline: as §1
[1] = Antiproliferative activity against human EKVX cells after 48 hrs by sulforhodamine B assay; outline: as §1
MCF7 = experiment: Antiproliferative activity against human MCF7 cells after 48 hrs by sulforhodamine B assay; settings: MCF7, 48 h; outline: as §1
KM12 = experiment: Antiproliferative activity against human KM12 cells after 48 hrs by sulforhodamine B assay; settings: KM12, 48 h; outline: as §1
OVCAR-3 = experiment: Antiproliferative activity against human OVCAR3 cells after 48 hrs by sulforhodamine B assay; settings: OVCAR-3, 48 h; outline: as §1
SN12C = experiment: Antiproliferative activity against human SN12C cells after 48 hrs by sulforhodamine B assay; outline: as §1
OVCAR-4 = experiment: Antiproliferative activity against human OVCAR4 cells after 48 hrs by sulforhodamine B assay; settings: OVCAR-4, 48 h; outline: as §1
ACHN = experiment: Antiproliferative activity against human ACHN cells after 48 hrs by sulforhodamine B assay; outline: as §1
TK-10 = experiment: Antiproliferative activity against human TK10 cells after 48 hrs by sulforhodamine B assay; settings: TK-10, 48 h
Outline: (§2)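 Cells in RPMI 1640 with 5% FBS and 2 mM L-glutamine were seeded at 5000–40,000/well according to doubling time and preincubated 24 h at 37 °C in 5% CO2. Time-zero plates were TCA-fixed when drug was added. Five 10-fold or ½-log dilutions from DMSO stocks were added for 48 h. After SRB staining, A515 was read and GI50 derived from [(Ti−Tz)/(C−Tz)]×100 = 50.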

LOX IMVI = experiment: Antiproliferative activity against human LOXIMVI cells after 48 hrs by sulforhodamine B assay; outline: as §1
SK-MEL-28 = experiment: Antiproliferative activity against human SK-MEL-28 cells after 48 hrs by sulforhodamine B assay; settings: SK-MEL-28, 48 h; outline: as §1
OVCAR-8 = experiment: Antiproliferative activity against human OVCAR8 cells after 48 hrs by sulforhodamine B assay; settings: OVCAR-8, 48 h; outline: as §1
SF-268 = experiment: Antiproliferative activity against human SF268 cells after 48 hrs by sulforhodamine B assay; settings: SF-268, 48 h; outline: as §1
DU-145 = experiment: Antiproliferative activity against human DU145 cells after 48 hrs by sulforhodamine B assay; settings: DU-145, 48 h; outline: as §1
HCT-15 = experiment: Antiproliferative activity against human HCT15 cells after 48 hrs by sulforhodamine B assay; settings: HCT-15, 48 h; outline: as §1
SF-539 = experiment: Antiproliferative activity against human SF539 cells after 48 hrs by sulforhodamine B assay; settings: SF-539, 48 h; outline: as §1
A549 = experiment: Antiproliferative activity against human A549 cells after 48 hrs by sulforhodamine B assay; settings: A549, 48 h; outline: as §1
[2] = Antiproliferative activity against human Hs 578T cells after 48 hrs by sulforhodamine B assay; outline: as §1
786-0 = experiment: Antiproliferative activity against human 786-0 cells after 48 hrs by sulforhodamine B assay; settings: 786-0, 48 h; outline: as §1
HOP-62 = experiment: Antiproliferative activity against human HOP62 cells after 48 hrs by sulforhodamine B assay; settings: HOP-62, 48 h; outline: as §1
MDA-MB-468 = experiment: Antiproliferative activity against human MDA-MB-468 cells after 48 hrs by sulforhodamine B assay; settings: MDA-MB-468, 48 h; outline: as §1
NCI-H226 = experiment: Antiproliferative activity against human NCI-H226 cells after 48 hrs by sulforhodamine B assay; settings: NCI-H226, 48 h; outline: as §1
MDA-MB-435 = experiment: Antiproliferative activity against human MDA-MB-435 cells after 48 hrs by sulforhodamine B assay; settings: MDA-MB-435, 48 h; outline: as §1
HL-60 = experiment: Antiproliferative activity against human HL60 (TB) cells after 48 hrs by sulforhodamine B assay; settings: HL-60, 48 h
Outline: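 NCI 60-cell panel protocol: cells in RPMI 1640 with 5% FBS and 2 mM L-glutamine, plated 24 h at 37 °C/5% CO2 before dosing. Compounds dissolved in DMSO and tested at five concentrations (10-fold or ½ log serial dilutions) for 48 h. Suspension cells fixed with 80% TCA (final 16%), SRB stained, absorbance at 515 nm. GI50 derived from time-zero-corrected growth.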

U-251 = experiment: Antiproliferative activity against human U251 cells after 48 hrs by sulforhodamine B assay; settings: U-251, 48 h; outline: as §2
[3] = read-out: pLC50 (the source's name) (converted)

Q: What does the source list for `CN1CCN(CCCn2c(=O)c3sc4ncccc4c3n3nnc(-c4ccccc4)c23)CC1`?
A: GI50 (OVCAR-5): 8.91 µM; LC50 (OVCAR-5): 32.4 µM; TGI (OVCAR-5; read-out: pTGI (converted)): 17 µM; GI50 (HT-29): 2.88 µM; LC50 (HT-29): 23.4 µM; TGI (HT-29; read-out: pTGI (converted)): 9.55 µM; GI50 (M14): 2.14 µM; LC50 (M14): 20.9 µM; TGI (M14; read-out: pTGI (converted)): 7.41 µM; GI50 [1]: 6.46 µM; LC50 [1]: 27.5 µM; TGI ([1]; read-out: pTGI (converted)): 13.2 µM; GI50 (MCF7): 7.76 µM; LC50 (MCF7): 29.5 µM; TGI (MCF7; read-out: pTGI (converted)): 15.1 µM; GI50 (KM12): 4.27 µM; LC50 (KM12): 24.5 µM; TGI (KM12; read-out: pTGI (converted)): 10.7 µM; GI50 (OVCAR-3): 2.29 µM; LC50 (OVCAR-3): 20.4 µM; TGI (OVCAR-3; read-out: pTGI (converted)): 7.59 µM; GI50 (SN12C): 7.24 µM; LC50 (SN12C): 28.2 µM; TGI (SN12C; read-out: pTGI (converted)): 14.1 µM; GI50 (OVCAR-4): 7.24 µM; LC50 (concentration killing 50% of cells) (OVCAR-4): 26.9 µM; TGI (OVCAR-4; read-out: pTGI (converted)): 14.1 µM; GI50 (ACHN): 8.13 µM; LC50 (50% lethal concentration) (ACHN): 27.5 µM; TGI (ACHN; read-out: pTGI (converted)): 15.1 µM; GI50 (TK-10): 6.92 µM; LC50 (TK-10): 26.9 µM; TGI (TK-10; read-out: pTGI (converted)): 13.5 µM; GI50 (LOX IMVI): 5.37 µM; CC50 (LOX IMVI; [3]): 25.1 µM; TGI (LOX IMVI; read-out: pTGI (converted)): 11.5 µM; GI50 (SK-MEL-28): 8.71 µM; LC50 (SK-MEL-28): 28.2 µM; TGI (SK-MEL-28; read-out: pTGI (converted)): 15.8 µM; GI50 (OVCAR-8): 7.76 µM; LC50 (OVCAR-8): 30.2 µM; TGI (OVCAR-8; read-out: pTGI (converted)): 15.5 µM; GI50 (SF-268): 6.46 µM; LC50 (SF-268): 26.9 µM; TGI (SF-268; read-out: pTGI (converted)): 13.2 µM; GI50 (DU-145): 5.89 µM; LC50 (DU-145): 25.1 µM; TGI (DU-145; read-out: pTGI (converted)): 12.3 µM; GI50 (HCT-15): 6.17 µM; LC50 (HCT-15): 28.2 µM; TGI (HCT-15; read-out: pTGI (converted)): 13.2 µM; GI50 (SF-539): 5.75 µM; LC50 (SF-539): 30.9 µM; TGI (SF-539; read-out: pTGI (converted)): 13.5 µM; GI50 (A549): 6.76 µM; LC50 (A549): 28.2 µM; TGI (A549; read-out: pTGI (converted)): 13.8 µM; GI50 [2]: 6.46 µM; LC50 [2]: 39.8 µM; TGI ([2]; read-out: pTGI (converted)): 16.2 µM; GI50 (786-0): 7.41 µM; CC50 (786-0; [3]): 28.8 µM; TGI (786-0; read-out: pTGI (converted)): 14.5 µM; GI50 (HOP-62): 8.13 µM; LC50 (HOP-62): 28.8 µM; TGI (HOP-62; read-out: pTGI (converted)): 15.5 µM; GI50 (MDA-MB-468): 6.92 µM; LC50 (MDA-MB-468): 28.2 µM; TGI (MDA-MB-468; read-out: pTGI (converted)): 13.8 µM; GI50 (NCI-H226): 7.41 µM; LC50 (NCI-H226): 31.6 µM; TGI (NCI-H226; read-out: pTGI (converted)): 15.1 µM; GI50 (MDA-MB-435): 1.17 µM; LC50 (MDA-MB-435): 13.2 µM; TGI (MDA-MB-435; read-out: pTGI (converted)): 3.02 µM; GI50 (HL-60): 0.794 µM; CC50 (HL-60; [3]): 3.8 µM; TGI (HL-60; read-out: pTGI (converted)): 1.74 µM; GI50 (U-251): 5.25 µM; LC50 (U-251): 24 µM; TGI (U-251; read-out: pTGI (converted)): 11.2 µM
